This note sets out measurements from ChEMBL document CHEMBL1122991, “[(Aminomethyl)aryloxy]acetic acid esters. A new class of high-ceiling diuretics. 4. Substituted 6,7-dichloro-2,3-dihydrobenzofurans derived by ring annelation” (1985).

Assay [1] relates to Rattus norvegicus. In words: Natriuretic potency was evaluated as oral dose required to produce an excretion of 2 mequiv of Na+/Kg of rat body weight. In kind it is functional. Summed up:
(§1)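 Oral gavage in female rats fed glucose and water overnight. DOCA 5 mg sc is given 2 h before dosing, and rats are loaded with isotonic NaCl-KCl (40:60) to 3% body weight right after dosing. Na+ excretion is collected over 4 h, four rats/dose. ED2 is taken from a linear regression of Na+ excretion vs log dose.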

Assay [2] concerns Rattus norvegicus. As to the kind of experiment: Natriuretic potency was evaluated as oral dose required to produce an excretion of 2 mequiv of Na+/Kg of rat body weight; IA means Inactive. In kind it is functional, organism-based. Summed up:
as §1

The next assay relates to Canis familiaris. In words: Natriuretic potency was evaluated as oral dose required to produce an excretion of 2 mequiv of Na+/Kg of dog body weight, ED5 value based on N=2 dogs/dose. Format: functional, Canis lupus familiaris. Summed up:
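Conscious nonloaded female dogs dosed orally, two dogs/dose. ED5 is derived from a linear regression of Na+ excretion vs log dose.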

The subject of assay [3] is Rattus norvegicus. As to the kind of experiment: Natriuretic potency was evaluated as oral dose required to produce an excretion of 2 mequiv of Na+/Kg of rat body weight, ED2 value based on N=4 rats/dose. In kind it is functional. The gist of the method:
as §1

The species named for assay [4] is Rattus norvegicus. As to the kind of experiment: Urine-to-plasma concentration ratio for inulin in rat. In kind it is functional. Summed up: (§2)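 Male adult Sprague-Dawley rats infused with Ringer's solution at 2 mL/100 g per h plus [3H]inulin (100 μCi/h). Two 30-min urine collections with midpoint blood samples form the control period. A single iv bolus of 0.1 mg/kg is given over 20–30 s, and 30 min later two more 30-min periods follow, with iv fluid replacement. Urine volume, Na+, K+ and inulin counts are measured, and GFR and fractional excretion are calculated by standard formulae. Paired t test, n = 8.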

The species entered for assay [5] is Rattus norvegicus. In words: Fractional excretion of K+ (percent of filtered load) in rat. Format: functional. Summed up: as §2
The species entered for assay [6] is Rattus norvegicus. As to the kind of experiment: Fractional delivery of Na+ to puncture site (percent of filtered load) of early distal tubular segments in the exposed kidney. Format: functional. The gist of the method: (§3)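 Male adult Sprague-Dawley rats prepared for free-flow micropuncture, infused with Ringer's solution at 2 mL/100 g per h plus [3H]inulin (100 μCi/h). Early and late distal tubular fluid sampled from the exposed kidney during control periods and after a single iv bolus of 0.1 mg/kg given over 20–30 s. Control and treated groups compared by unpaired t test.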

For assay [7], the species on record is Rattus norvegicus. As to the kind of experiment: Single nephron glomerular filtration rate of early distal tubular segments in the exposed kidney. In kind it is functional. The gist of the method:
as §3

For assay [8], the species on record is Rattus norvegicus. As to the kind of experiment: Fractional delivery of K+ to puncture site (percent of filtered load) of early distal tubular segments in the exposed kidney. Format: functional. The gist of the method:
as §3

For assay [9], the species on record is Rattus norvegicus. As to the kind of experiment: Fractional delivery of Na+ to puncture site (percent of filtered load) of late distal tubular segments in the exposed kidney. In kind it is functional. The gist of the method:
as §3

Assay [10] is filed under the species Rattus norvegicus. As to the kind of experiment: Na+ concentration in plasma sample of rat. In kind it is functional, organism-based. The gist of the method:
as §2

The species entered for assay [11] is Rattus norvegicus. As to the kind of experiment: Urine flow rate of early distal tubular segments in the exposed kidney. Format: functional. Summed up:
as §3

Assay [12] is filed under the species Rattus norvegicus. As to the kind of experiment: Fractional delivery of K+ to puncture site (percent of filtered load) of late distal tubular segments in the exposed kidney. Format: functional. Summed up:
as §3

The species entered for assay [13] is Rattus norvegicus. In words: Urine flow rate of late distal tubular segments in the exposed kidney. Format: functional. The gist of the method: as §3
The species entered for assay [14] is Rattus norvegicus. In words: K+ concentration in plasma sample of rat. Format: functional, organism-based. Summed up: as §2
A short description of assay [15]: Ratio of number of tubules/number of rats of late distal tubular segments in the exposed kidney. In kind it is functional.
Assay [16] is filed under the species Rattus norvegicus. In words: Urine flow rate per kidney was evaluated in rat. In kind it is functional. Summed up:
as §2

The species named for assay [17] is Rattus norvegicus. As to the kind of experiment: Glomerular filtration rate (per one kidney) per 100 g body weight of rat. In kind it is functional. The gist of the method:
as §2

Assay [18] is filed under the species Rattus norvegicus. As to the kind of experiment: Tubular fluid-to-plasma concentration ratio for inulin of early distal tubular segments in the exposed kidney. Format: functional. The gist of the method:
as §3

The species named for assay [19] is Rattus norvegicus. As to the kind of experiment: Single nephron glomerular filtration rate of late distal tubular segments in the exposed kidney. In kind it is functional. The gist of the method: as §3
For assay [20], the species on record is Rattus norvegicus. As to the kind of experiment: Fractional excretion of Na+ (percent of filtered load) in rat. Format: functional. The gist of the method: as §2
For assay [21], the species on record is Rattus norvegicus. In words: Tubular fluid-to-plasma concentration ratio for inulin of late distal tubular segments in the exposed kidney. In kind it is functional. The gist of the method: as §3

Activity calls are given as the source filed them. The rule behind the calls is not given here.

Consider `NCc1cc(C(=O)c2cc3c(c(Cl)c2Cl)OC(CO)C3)ccc1O` (centres undefined), for which, in the assay on Rattus norvegicus [1], the ED2 was found to be 0.95 mg/kg.

In the case of `CCOC(=O)C1Cc2cc(C(=O)c3cc(Cl)c(O)c(CN)c3)c(Cl)c(Cl)c2O1` (centres undefined), the ED2 with Rattus norvegicus [1] worked out at 21.5 mg/kg.

Regarding `CCOC(=O)C1Cc2cc(C(=O)c3cc(CN(C)C)c(O)c(CN(C)C)c3)c(Cl)c(Cl)c2O1` (centres undefined), the ED2 in the assay on Rattus norvegicus [1] amounted to 1.82 mg/kg.

In the case of `NCc1cc(C(=O)c2cc3c(c(Cl)c2Cl)OC(C(N)=O)C3)ccc1O` (centres undefined), in the assay with Rattus norvegicus [1], the ED2 was 2.95 mg/kg.

Turning to `CCOC(=O)C1Cc2cc(Cc3cc(CN)c(O)c(CN)c3)c(Cl)c(Cl)c2O1` (centres undefined), in the assay with Rattus norvegicus [1], the ED2 amounted to 49 mg/kg.

On to `NCc1cc(C(=O)c2cc3c(c(Cl)c2Cl)OC(C(=O)O)C3)ccc1O` (centres undefined), for which, in the assay with Rattus norvegicus [2], the ED2 entry was “inactive”.

Consider `CCCCNc1cc(C(=O)O)cc(S(N)(=O)=O)c1Oc1ccccc1` [BUMETANIDE], for which, in the assay on Canis familiaris, the ED5 was found to be 0.15 mg/kg. The ED2 with Rattus norvegicus [3] was 8.5 mg/kg.

Take `NS(=O)(=O)c1cc(C(=O)O)c(NCc2ccco2)cc1Cl` [FUROSEMIDE]: the ED5 in the assay on Canis familiaris stood at 3.5 mg/kg. Moreover, the ED2 in the assay on Rattus norvegicus [3] was 9.5 mg/kg.

For the compound `NCc1cc(Cc2cc3c(c(Cl)c2Cl)OC(CO)C3)ccc1O` (centres undefined), in the assay on Rattus norvegicus [1], the ED2 is 10.2 mg/kg.

For the compound `NS(=O)(=O)c1cc(C(=O)O)cc(N2CCCC2)c1Oc1ccccc1` [PIRETANIDE], in the assay on Canis familiaris, the ED5 came out at 0.25 mg/kg. For the same compound, in the assay with Rattus norvegicus [3], the ED2 came out at 0.89 mg/kg.

As for `CCOC(=O)C1Cc2cc(Cc3ccc(O)c(CN)c3)c(Cl)c(Cl)c2O1` (centres undefined), the ED2 in the assay with Rattus norvegicus [1] amounted to 8 mg/kg.

`CCOC(=O)C1Cc2cc(C(=O)c3ccc(O)c(CN)c3)c(Cl)c(Cl)c2O1` (centres undefined): the U/P in the assay filed under Rattus norvegicus [4] was determined as 19.7. In addition, the FE in the assay filed under Rattus norvegicus [5] amounted to 54.6%; in the assay filed under Rattus norvegicus [20], 6.3%. The FD is given as 13.6% in the assay listed under Rattus norvegicus [6], 23% in the assay filed under Rattus norvegicus [8], 8.1% in the assay listed under Rattus norvegicus [9] and 23.6% in the assay filed under Rattus norvegicus [12]. Besides, the SNGFR in the assay listed under Rattus norvegicus [7] was 35.7 nL/min; in the assay filed under Rattus norvegicus [19] it was 33.9 nL/min. The ED5 in the assay with Canis familiaris amounted to 0.11 mg/kg. The Plasma in the assay filed under Rattus norvegicus [10] was 144 mM; in the assay filed under Rattus norvegicus [14], 3.57 mM. For the same compound, the figures for the Rate in the assay listed under Rattus norvegicus [11], in the assay listed under Rattus norvegicus [13] and in the assay filed under Rattus norvegicus [16] were 8.2 nL/min, 4.6 nL/min and 67.6 µL/min, respectively. In [15], the Ratio was 8. The compound also yielded a GFR in the assay listed under Rattus norvegicus [17] of 0.46 mL/min. Further, the figures for the TF/P in the assay filed under Rattus norvegicus [18] and in the assay listed under Rattus norvegicus [21] were 4.39 and 8.48, respectively. Moreover, the ED2 with Rattus norvegicus [3] was found to be 0.12 mg/kg.
